# Apaf1 inhib = human Apaf-1 inhibition; 0.71% of 330,000 active; O14727; reconstituted apoptosome caspase-3 activity, DEVD-Rh110 fluorescence; inhibition, % at 20 µM; AID 489030; active means inhibition of at least 40% at 20 µM
#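 detection = Rh110 fluorescence intensity | test system = biochemical Apaf-1 apoptosome reconstitution | also added = cytochrome c and DEVD-Rh110 substrate | schedule = 30 min plus 50 min, RT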
# TMEM16A act = activates or potentiates the mouse TMEM16A chloride channel. Q8BHY3. HEK293 TMEM16A/YFP-H148Q/I152L, iodide quench fluorescence; stronger effect = lower value. B-score at 10 µM. 0.3% of 340,000 active. AID 623877;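 active means fluorescence-ratio B-score plate-corrected deviation score at least 3 library SD below zero, with starting fluorescence score within 5 deviations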;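 further: channel opened by trigger with iodide after compound preincubation; score built on the fluorescence ratio of max minus min over baseline; more negative score means more quench and so TMEM16A activation or potentiation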
# TMEM16A inh = mouse TMEM16A channel inhibition, primary screen | Q8BHY3 | HEK293 TMEM16A/YFP iodide influx fluorescence, ionomycin | normalized B-score (activity score, 25-100; higher = stronger inhibition) at 10 µM | 1.2% of 310,000 active;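 active means ratio plate-corrected score three or more library SD toward inhibition, starting fluorescence score within five deviations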;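 further: score derived from kinetic fluorescence span divided by baseline fluorescence per well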
# UBC13 polyUb = blocks human UBC13 polyubiquitin chain formation; P61088; TR-FRET; inhibition, % at 20 µM; 0.47% of 330,000 active; in the data active means inhibition above about 45%, passing the limit was not always enough
# Target sequence (P61088 whole entry, looked up): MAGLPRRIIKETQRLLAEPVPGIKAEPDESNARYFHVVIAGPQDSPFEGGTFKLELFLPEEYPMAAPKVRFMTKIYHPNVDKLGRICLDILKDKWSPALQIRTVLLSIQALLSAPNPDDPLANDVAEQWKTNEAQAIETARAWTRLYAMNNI
# DNA FID counter = fluorescent intercalator displacement, NS3 helicase counter-screen | DNA fluorescent intercalator displacement, fluorescence | inhibition, % at 7.9 µM | 0.17% of 290,000 active | AID 1845; in the data active means inhibition above about 37%;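 further: higher means more ethidium bromide displaced from hairpin DNA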
# TMEM16A reconf = re-confirmation of mouse TMEM16A chloride channel inhibitors. shares compounds with TMEM16A inh. HEK293 TMEM16A/YFP-H148Q, iodide quench fluorescence; ionomycin added to raise cell calcium. inhibition, % at 10 µM. 39% of 2,300 active;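 active means mean duplicate percent inhibition, scaled so buffer wells are 0 and the reference blocker 100, over three buffer SD above buffer mean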
# TMEM16A Ca cntr = calcium mobilization counter-screen hit for TMEM16A inhibitor series | shares compounds with TMEM16A inh | TMEM16A/YFP HEK293, Fluo4 calcium mobilization | calcium response (% of ionomycin), % at 10 µM | 2% of 2,300 active | AID 652231;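 active means duplicate-averaged calcium signal over 20% of the ionomycin maximum, relative to buffer baseline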;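 further: each well's signal is peak minus trough fluorescence divided by its pre-addition baseline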
# YFP-HEK293 quench = parental YFP-HEK293 iodide quench counter-screen activity | 2,300 tested, under 10 active | shares compounds with TMEM16A inh | ionomycin | YFP ratio F(max-min)/F0 at 10 µM;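 active means yellow fluorescent protein signal ratio exceeding the buffer control mean by over 5 SD of those controls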;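 further: ratio is mean of duplicate wells from kinetic YFP trace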
# ClC-1 inh = blocks the rat ClC-1 voltage-dependent chloride channel; shares compounds with TMEM16A inh; ratio percent, % at 10 µM; CHO ClC-1-YFP, iodide influx fluorescence quench; iodide control reads 0, buffer control 100; 2,300 tested, under 10 active; AID 652236;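 active means duplicate-mean ratio percent above the mean of iodide-only control wells, which defines zero, plus 5 of their SD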;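 further: higher percent means stronger block of ClC-1 iodide influx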
# Numbers stand for hits; 0 = inactive; ? = inconclusive; - = no result given. In the library only some 2.4% were active in any assay of this set; here they are far more common.
SMILES,Apaf1 inhib,TMEM16A act,TMEM16A inh,UBC13 polyUb,DNA FID counter,TMEM16A reconf,TMEM16A Ca cntr,YFP-HEK293 quench,ClC-1 inh
Cc1cccc(NC(=O)CCN2CCCC(C)C2)c1 (stereo not drawn),0,0,0,0,0,-,-,-,-
Cc1cc(C)c2c(=O)n(CC(=O)NC3CCCC3)sc2n1,0,0,0,0,0,-,-,-,-
Nc1cc(N2CCOCC2)c(Cl)cc1[N+](=O)[O-],0,0,0,0,0,-,-,-,-
Cc1ccc(NC(=S)N2CCC(NC(=O)c3ccccc3)CC2)cc1,0,0,0,0,0,-,-,-,-
CC(C)n1cnc2c(NCc3ccccc3)cc(Cc3ccc(F)cc3)cc21,0,0,-,0,-,-,-,-,-
COc1cccc2c1OC[C@@H](CO)[C@H]2N(C)C(=O)Nc1ccc(Cl)cc1Cl,0,0,0,0,0,0,0,0,0
C(=C\c1ccccc1)/C=N/N1CCN(c2ccccn2)CC1,0,0,0,0,0,-,-,-,-
O=C(Cn1nc(-c2ccccc2)nc1-c1ccccc1)OC1CCCCC1,0,0,100,0,0,0,0,0,0
COc1cccc(CNCC(O)COc2ccc(C(=O)c3ccccc3)cc2)c1 (stereo not drawn),0,0,0,0,0,-,-,-,-
CSCCC(NS(=O)(=O)/C=C/c1ccccc1)C(=O)NCCc1ccc(S(N)(=O)=O)cc1 (stereo not drawn),0,0,0,0,0,-,-,-,-
COc1ccc(C)cc1NC(=O)c1ccccc1NS(=O)(=O)c1ccc(Cl)s1,0,0,100,0,0,48%,0,0,0
COc1cccc(C(=O)NC(=S)Nc2ccc3c4c(cccc24)CC3)c1,0,0,0,0,0,0,0,0,0
COc1ccc(-c2csc(NC(=O)CSc3nc(SC)ns3)n2)cc1,0,0,100,0,0,21%,0,0,0
COc1ccccc1C1(O)CCN(CC(=O)Nc2nc(-c3ccccc3)cs2)CC1,0,0,100,0,0,23%,0,0,0
COc1ccccc1N(CC(=O)N(C)Cc1ccccc1)S(=O)(=O)c1cccs1,0,0,-,0,-,-,-,-,-
CCOC(=O)CCSc1nc(C(C)(C)C)cc(C(F)(F)F)c1C#N,0,0,100,0,0,0,0,0,0
O=c1[nH]c(/C=C/c2ccc(OC(F)F)cc2)nc2c1cnn2-c1ccccc1,0,0,0,0,0,-,-,-,-
O=C(/C=C/c1ccccc1Cl)NCc1ccco1,0,0,25,0,0,0,0,0,0
NS(=O)(=O)c1ccc(NC(=O)CN2CCN(S(=O)(=O)c3ccc(F)cc3)CC2)cc1,0,0,0,0,0,-,-,-,-
CCn1c(CNc2ccc(Cl)cc2)nnc1SCC(=O)OC1CCCCC1,0,0,100,0,0,18%,0,0,0
O=C(CCc1ccccc1)c1c(O)cc(O)cc1O,0,0,100,0,-,47%,0,0,0
Cc1ccc(NS(=O)(=O)c2sc3ccc(Cl)cc3c2C)cc1,0,0,100,0,0,0,0,0,0
COc1c(C(CC(C)C)OC(C)=O)ccc2c1C(=O)OCc1cc(C)cc(O)c1O2 (stereo not drawn),0,0,100,0,-,24%,0,0,0
CCn1c(=O)c([N+](=O)[O-])c(N2CCSCC2)c2ccccc21,0,0,25,0,0,0,0,0,0
COc1ccc(C)cc1NC(=O)C1CCCN(S(=O)(=O)c2cccc3cccnc23)C1 (stereo not drawn),0,0,100,0,0,0,0,0,0
SMILES,Apaf1 inhib,TMEM16A act,TMEM16A inh,UBC13 polyUb,DNA FID counter,TMEM16A reconf,TMEM16A Ca cntr,YFP-HEK293 quench,ClC-1 inh
O=C1C(NS(=O)(=O)c2ccc(Br)cc2)=C(N2CCCCC2)C(=O)c2ccccc21,0,0,0,0,0,-,-,-,-
Cn1cccc1CC(=O)N/N=C/C(Cl)=C/c1ccccc1,0,0,0,0,0,-,-,-,-
CCOC(=O)N1CCN(C(=O)CSCC(=O)Nc2nc(-c3ccc(-c4ccccc4)cc3)cs2)CC1,0,0,100,0,0,24%,0,0,0
CSc1ccc(CN(C)C(=O)c2ccc(S(=O)(=O)Nc3ccccc3)cc2)cc1,0,0,25,0,-,0,0,0,0
CCOC(=O)c1c(-c2cccs2)csc1NC(C)=O,0,0,0,0,0,-,-,-,-
CCN(CC)c1ccc2cc(S(=O)(=O)c3ccc(Cl)cc3)c(=O)oc2c1,0,0,0,0,0,0,0,0,0
COc1ccc(C(CC(=O)O)NS(=O)(=O)c2ccc3c(c2)N(C(C)=O)CC(C)O3)cc1 (stereo not drawn),0,0,0,0,0,-,-,-,-
COc1ccc(CCN(C)C(=O)C2CCN(C(=O)Nc3ccccc3)CC2)cc1OC,0,0,0,0,-,-,-,-,-
Cn1nc(C(F)(F)F)c(/C=N/OC(=O)c2ccccc2)c1Sc1ccc(Cl)cc1,0,0,25,0,0,0,0,0,0
O=C(CCN1C(=O)c2ccccc2C1=O)C1=NN[C@@H]2C(=O)N(c3cccc(Cl)c3)C(=O)[C@H]12,0,0,0,0,0,-,-,-,-
O=C(NCCc1ccc(Cl)cc1)C1CCN(c2cnccn2)CC1,0,0,100,0,0,0,0,0,0
Nc1nc(Cl)cc(N2CCC(c3cc(-c4ccc(Cl)cc4Cl)n[nH]3)CC2)n1,0,0,100,0,0,0,0,0,0
CCN(CC)CCNC1=NCCn2c1cc1cc(OC)ccc12,0,0,25,0,0,0,0,0,0
COc1ccc(C(=O)COC(=O)c2ccccc2NS(=O)(=O)c2ccc(O)c([N+](=O)[O-])c2)cc1,0,0,25,0,0,30%,0,0,0
CSCCC1NC(=S)N(Cc2ccccc2)C1=O (stereo not drawn),0,0,0,0,0,-,-,-,-
CC(C)c1nnc(SCC(=O)N2CCc3ccccc32)n1C,0,0,100,0,0,0,0,0,0
COc1ccc(CNc2ccc(-c3ccc(OC)cc3)nn2)cc1,0,0,100,0,0,0,0,0,0
CCOC(=O)c1c(C)[nH]c(C(=O)CSc2nccc(C)n2)c1C,0,0,0,0,0,-,-,-,-
O=C(c1ccc(Cl)cc1)C1CCN(C(=O)N2CCOCC2)CC1,0,0,0,0,0,-,-,-,-
O=C(Nc1cccnc1)c1ccc(Cl)c(S(=O)(=O)N2CCc3ccccc32)c1,0,0,100,0,0,18%,0,0,0
Cc1cc(/C=N/n2cnnc2)c(C)n1-c1ccccc1,0,0,0,0,0,-,-,-,-
CCN(CC)S(=O)(=O)c1ccc(NC(=O)c2ccc(CN3CCOCC3)cc2)cc1,0,0,100,0,0,30%,0,0,0
Cc1cccc2sc(NNC(=O)c3cc(-c4cccs4)nc4ccccc34)nc12,0,0,0,?,0,-,-,-,-
Cc1ccc(S(=O)(=O)N(C)c2ccc3ccccc3c2)cc1,0,0,100,0,0,0,0,0,0

# Compound activity deposited in PubChem by several laboratories.
